Here are results for five compounds from ChEMBL document CHEMBL2150886, “Synthesis of [3β-acetoxy-urs-12-en-28-oyl]-1-monoglyceride and investigation on its anti tumor effects against BGC-823” (Bioorg Med Chem, 2011).

In data set [1] the test system is HT-29. Briefly: Cytotoxicity against human HT-29 cells incubated for 48 hrs by MTT assay. The note with it: HT-29, 48 h. The data set is classed as functional, cell-based. In short, it runs like this:
(§1)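 Cells were grown in RPMI-1640 with 10% heat-inactivated FCS at 37 °C under 5% CO₂, seeded at 5 × 10³ per well and left 24 h. Compounds in DMSO were diluted in medium to 0.5% final DMSO; controls received 0.5% DMSO. Exposure was 24–72 h, followed by MTT for 4 h, formazan dissolved in DMSO, and A570. Six wells per sample; IC₅₀ taken at 50% inhibition; ≥3 repeats.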
Background: Tetrazolium assays rely on reduction of a dye to a coloured formazan, in cell work by metabolically active cells.

The subject of data set [2] is HepG2. Briefly: Cytotoxicity against human HepG2 cells incubated for 48 hrs by MTT assay. The note with it: HepG2, 48 h. The format is functional, cell-based. The essentials: as §1
Data set [3] deals with BGC-823. The data set is described as follows: Cytotoxicity against human BGC823 cells by MTT assay. The format is functional, cell-based. The essentials: as §1
Data set [4] is described as follows: Cytotoxicity against human GES-1 cells incubated for 48 hrs by MTT assay. The format is cell-based. The note with it: GES1, 48 h. In short, it runs like this:
as §1

Data set [5] relates to Mus musculus. The data set is described as follows: Toxicity in human BGC823 cells xenografted nude mouse assessed as body weight changes at 8 mg/kg, iv treated 4 times on day 1, 4, 7 and 10 post tumor implant (reference value: 20.54 +/- 1.45 grams). The data set is classed as organism-based, BGC-823. On the set-up: dose 8 mg/kg, route intravenous. The following applies: in vivo. Background: Xenograft models place foreign cells or tissue in a host animal.

In data set [6] the test system is Mus musculus. Briefly: Toxicity in human BGC823 cells xenografted nude mouse assessed as body weight changes at 8 mg/kg, iv treated 5 times on day 1, 4, 7, 10 and day 13 post tumor implant (reference value: 20.21 +/- 1.83 grams). On the set-up: dose 8 mg/kg, route intravenous. The note with it: in vivo. The data set is classed as organism-based, BGC-823.
Data set [7] deals with Mus musculus. Briefly: Toxicity in human BGC823 cells xenografted nude mouse assessed as body weight changes at 8 mg/kg, iv treated […] on day 1, 4, 7, 10, 13 and day 16 post tumor implant (reference value: 20.12 +/- 1.52 grams). The format is organism-based, BGC-823. On the set-up: dose 8 mg/kg, route intravenous. The following applies: in vivo.
In data set [8] the test system is BGC-823. Briefly: Antitumor activity against human BGC823 cells xenografted in nude mouse assessed as reduction in tumor volume at 8 mg/kg, iv dosed 5 times. The format is functional. On the set-up: scale not given: the % may be the effect or the level left. In short, it runs like this:
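Male nude mice (5 weeks, 18–22 g) inoculated subcutaneously with 1 × 10⁷ BGC-823 cells. At about 200 mm³ tumours, animals were randomised into four groups of eight. Each received 0.2 mL iv by tail vein; controls got 0.9% saline. Tumour volume was measured daily as 0.5 × length × width²; tumours were weighed at the end. Values are mean ± SD, n = 8.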

Data set [9] relates to Mus musculus. The data set is described as follows: Toxicity in human BGC823 cells xenografted nude mouse assessed as body weight changes at 8 mg/kg, iv treated on day 1 post tumor implant (reference value: 19.69 +/- 1.21 grams). The format is organism-based, BGC-823. On the set-up: dose 8 mg/kg, route intravenous. The note with it: in vivo.
Data set [10] relates to Mus musculus. Briefly: Toxicity in human BGC823 cells xenografted nude mouse assessed as body weight changes at 8 mg/kg, iv treated 2 times on day 1 and day 4 post tumor implant (reference value: 20.58 +/- 1.35 grams). The data set is classed as organism-based, BGC-823. The arrangement: dose 8 mg/kg, route intravenous. The following applies: in vivo.
In data set [11] the test system is Mus musculus. Briefly: Toxicity in human BGC823 cells xenografted nude mouse assessed as body weight changes at 8 mg/kg, iv treated 3 times on day 1, day 4 and day 7 post tumor implant (reference value: 20.79 +/- 1.29 grams). The format is organism-based, BGC-823. On the set-up: dose 8 mg/kg, route intravenous. The following applies: in vivo.

With `CC(=O)O[C@H]1CC[C@]2(C)[C@H]3CC=C4[C@@H]5[C@@H](C)[C@H](C)CC[C@]5(C(=O)OCCO)CC[C@@]4(C)[C@]3(C)CC[C@H]2C1(C)C`, the IC50 in [1] was found to be 23.6 µM; in data set [2], 29.8 µM; in data set [3] it was 17.2 µM; in [4] it was 137 µM.

With `CC(=O)O[C@H]1CC[C@]2(C)[C@H]3CC=C4[C@@H]5[C@@H](C)[C@H](C)CC[C@]5(C(=O)O)CC[C@@]4(C)[C@]3(C)CC[C@H]2C1(C)C` [O-ACETYLURSOLIC ACID], the IC50 in data set [1] was 23.9 µM; in data set [2], 37.7 µM; in data set [3] it was 19.4 µM; in [4], 92.9 µM.

With `CC(=O)O[C@H]1C(=O)[C@@]2(C)[C@H]([C@H](OC(=O)c3ccccc3)[C@]3(O)C[C@H](OC(=O)[C@H](O)[C@@H](NC(=O)c4ccccc4)c4ccccc4)C(C)=C1C3(C)C)[C@]1(OC(C)=O)CO[C@@H]1C[C@@H]2O` [PACLITAXEL], the Activity is reported as 20.13 g in data set [5]; 20.17 g in [6]; 20.25 g in data set [7]; 15.2% in [8]; 18.76 g in data set [9]; 19.72 g in data set [10]. The Activity in data set [11] was found to be 19.7 g. Besides, the figures for the IC50 in data set [1], in data set [3] and in data set [4] were less than 10 µM, 33.1 µM and 106 µM, respectively.

Consider `C[C@H]1[C@H](C)CC[C@]2(C(=O)O)CC[C@]3(C)C(=CC[C@@H]4[C@@]5(C)CC[C@H](O)C(C)(C)[C@@H]5CC[C@]43C)[C@H]12` [URSOLIC ACID], for which the IC50 in data set [1] worked out at 26.3 µM; in data set [3], 23 µM; in data set [4], 93.8 µM.

As for `C[C@H]1[C@H](C)CC[C@]2(C(=O)OCC(O)CO)CC[C@]3(C)C(=CC[C@@H]4[C@@]5(C)CC[C@H](O)C(C)(C)[C@@H]5CC[C@]43C)[C@H]12` (some centres undefined), the IC50 is 44.2 µM in [2], 20.5 µM in data set [3] and 154 µM in [4].

In general, IC50 refers to the concentration at which inhibition is half-maximal.
